Published values pooled from the literature.
Each line is one published result; the experiments were not run side by side.
Cell line: Vero
Effect on: cell growth or viability

Structure (SMILES) | technique | time | IC50
Cc1nnc(-c2ccc(NC(=O)Cn3c(=O)c4cc(I)ccc4n(Cc4ccccc4)c3=O)cc2)o1 | – | – | 46.1 µM
Cc1ccc2c(-c3cc4c(CNCc5cccnc5)cnc(C)c4o3)cc(=O)oc2c1C | MTT | 72 h | 98.5 µM
COC(=O)c1ccc(NC(=O)Cn2c(=O)c3cc(I)ccc3n(Cc3ccccc3)c2=O)cc1 | – | – | 50.2 µM
Cc1ncc(CN2CCN(Cc3ccccn3)CC2)c2cc(C(=O)c3ccc4c(c3)OCCO4)oc12 | MTT | 72 h | 50.1 µM
Clc1ccc(-c2nnc(Nc3ccc(C4=NNC(c5ccccc5)C4)cc3)c3ccccc23)cc1 (stereo not drawn) | – | – | 4.75 µM
CCOC(=O)c1ccc(NC(=O)Cn2c(=O)c3cc(I)ccc3n(Cc3ccccc3)c2=O)cc1 | – | – | 49.1 µM
O=c1nc(-c2ccc(Nc3nnc(-c4ccc(Cl)cc4)c4ccccc34)cc2)cc(-c2ccccc2)[nH]1 | – | – | 4 µM
Cc1cc(C)n(-c2ccc(NC(=O)Cn3c(=O)c4cc(I)ccc4n(Cc4ccccc4)c3=O)cc2)n1 | – | – | 45.5 µM
COc1ccc(NC(=O)C2=C(C)NC(C)=C(C(=O)Nc3ccc(OC)cc3OC)C2c2ccc(Cl)cc2)c(OC)c1 | MTT | – | 76.4 µM
Oc1ccc(C2CC(c3ccc(Nc4nnc(-c5ccc(Cl)cc5)c5ccccc45)cc3)=NN2)cc1 (stereo not drawn) | – | – | 4.35 µM
COc1ccc(NC(=O)C2=C(C)NC(C)=C(C(=O)Nc3cc(OC)c(Cl)cc3OC)C2c2ccc(O)cc2)c(OC)c1 (stereo not drawn) | MTT | – | 60.2 µM
CN(C)C/C=C/C(=O)Nc1cc2c(Nc3ccc(F)c(Cl)c3)ncnc2cc1O[C@H]1CCOC1 | MTT | 72 h | 110 µM
COc1ccc(NC(=O)C2=C(C)NC(C)=C(C(=O)Nc3ccc(OC)cc3OC)C2c2ccco2)c(OC)c1 | MTT | – | 51.6 µM
O=c1nc(-c2ccc(Nc3nnc(-c4ccc(Cl)cc4)c4ccccc34)cc2)cc(-c2ccc(Cl)cc2)[nH]1 | – | – | 3 µM
COc1ccc(NC(=O)C2=C(C)NC(C)=C(C(=O)Nc3cc(OC)c(Cl)cc3OC)C2c2ccco2)c(OC)c1 (stereo not drawn) | MTT | – | 68.1 µM
S=c1nc(-c2ccc(Nc3nnc(-c4ccc(Cl)cc4)c4ccccc34)cc2)cc(-c2ccccc2)[nH]1 | – | – | 4.12 µM
COc1cc(NC(=O)C2=C(C)NC(C)=C(C(=O)Nc3cc(OC)c(Cl)cc3OC)C2c2ccccc2)c(OC)cc1Cl | MTT | – | 42.2 µM
O=C(CN1C(=O)SC(=Cc2ccc(Cl)cc2Cl)C1=O)Nc1ccc(C(=O)NNC(=O)c2ccccc2)cc1 | MTS | – | 3.97 µM
